In assay [1] the test system is Mycobacterium tuberculosis. The experiment in a line: Antimicrobial activity against multidrug-resistant Mycobacterium tuberculosis LAM-1 at 5 uM by Bactec 460 TB method relative to control. Format: functional. The following applies: read-out: GI. An outline of the steps:
(§1)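 MDR clinical isolate LAM-1 was precultured in a BACTEC vial to growth index 300, then inoculated into a fresh vial with compound (dilutions made at 40-fold final in 7H9-10% OADC). 14CO2 release from 14C-palmitic acid was read daily.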

The subject of assay [2] is Mycobacterium tuberculosis. The assay can be described thus: Antimicrobial activity against multidrug-resistant Mycobacterium tuberculosis LAM-1 at 1 uM by Bactec 460 TB method relative to control. Format: functional. Conditions: read-out: GI. An outline of the steps: as §1

In the case of `COc1ccc(-c2cc(O)c3c(c2)C(=O)c2ccccc2C3=O)cc1`, in assay [1], the inhibition of growth at 5 µM was found to be 99%. The inhibition of growth at 1 µM in assay [2] came to 90%.

Regarding `COc1ccc(-c2cc3c(c(/C=C/N(C)C)n2)C(=O)c2ccccc2C3=O)cc1`, the inhibition of growth at 5 µM in assay [1] is 99%. Besides, the inhibition of growth at 1 µM in assay [2] stood at 90%.

For `COc1ccc(-c2cc3c4c(nccc4n2)-c2ccccc2C3=O)cc1`, the inhibition of growth at 5 µM in assay [1] was 99%. In addition, in assay [2], the inhibition of growth at 1 µM is 90%.

The values above are taken from ChEMBL document CHEMBL2434878, “Synthesis and antimycobacterial activity of analogues of the bioactive natural products sampangine and cleistopholine” (Eur J Med Chem, 2013).
